zVAD death inh: L929 zVAD cell death inhibition. L929 zVAD necroptosis rescue, ATP luminescence, 24 h; with zVAD 60 µM. hit rate 0.38% among 220,000. viability rescue, % at 10 µM. AID 1377;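 active = activation, scaled between plate controls, above about 75%, limit read from the data; inactive = activation under that limit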;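 also: 0% = zVAD with DMSO and 100% = DMSO alone without zVAD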
Runt-SMMHC FRET: Runt domain-CBFb-SMMHC interaction inhibition | Cerulean-Runt/Venus-CBFb-SMMHC FRET ratio 530/480, 1 h | Q01196+Q13951 | hit rate 0.74% among 220,000 | inhibition, % at 20 µM;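 active = mean inhibition across duplicate retests at 20 µM reaching about 50%, limit read from the data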;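 also: 0% = DMSO wells and 100% = wells with excess untagged CBFb-SMMHC; inhibitors lower the FRET ratio by blocking Runt binding to CBFb-SMMHC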
Target sequence (Q01196 whole entry, looked up, the tested form may be a part): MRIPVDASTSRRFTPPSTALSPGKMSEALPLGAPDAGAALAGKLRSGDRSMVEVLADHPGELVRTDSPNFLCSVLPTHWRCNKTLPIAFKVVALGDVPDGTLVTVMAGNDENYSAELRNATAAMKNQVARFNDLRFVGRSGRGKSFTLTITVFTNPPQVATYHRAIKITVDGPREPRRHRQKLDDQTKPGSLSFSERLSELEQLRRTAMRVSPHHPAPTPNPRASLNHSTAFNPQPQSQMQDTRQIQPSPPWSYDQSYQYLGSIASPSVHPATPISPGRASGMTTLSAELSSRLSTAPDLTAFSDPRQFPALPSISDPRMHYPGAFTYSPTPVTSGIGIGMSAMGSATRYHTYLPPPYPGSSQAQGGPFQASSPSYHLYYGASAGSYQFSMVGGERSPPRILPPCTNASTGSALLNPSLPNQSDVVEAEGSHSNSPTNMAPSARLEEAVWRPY
Target sequence (Q13951 whole entry, looked up, the tested form may be a part): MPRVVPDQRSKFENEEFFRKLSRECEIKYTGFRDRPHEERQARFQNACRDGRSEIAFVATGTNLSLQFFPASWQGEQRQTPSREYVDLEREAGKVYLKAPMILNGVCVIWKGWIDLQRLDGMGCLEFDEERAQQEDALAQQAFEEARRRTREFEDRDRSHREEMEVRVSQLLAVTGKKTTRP
Runt-CBFb FRET: blocks binding of human RUNX1 Runt domain to CBFb | Q01196+Q13951 | Cerulean-Runt/Venus-CBFb FRET ratio 530/480, 1 h | inhibition, % at 20 µM | hit rate 0.46% among 220,000;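 active = inhibition over about 50% at 20 µM in the single-dose screen, limit read from the data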;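 also: 0% = DMSO wells and 100% = excess unlabeled CBFb competitor control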
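test system = Cerulean-Runt domain fusion protein, energy donor | probe or stimulus = Venus-CBFb binding partner, 100 nM | incubation = two 1 h room-temperature incubations shielded from light | detection = fluorescence energy transfer, 422 nm excitation, 530/480 nm emission | measure = loss of energy transfer signal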
Hck-Nef inh: human Hck-Nef kinase inhibition | P08631 | Recombinant Hck-YEEI plus Nef, Z-Lyte FRET kinase assay | inhibition, % at 20 µM | hit rate 0.68% among 220,000 | AID 463187;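 active = Hck-Nef kinase inhibition above about 50%, limit read from the data; inactive = inhibition below that limit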;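 also: 0% = DMSO with Hck plus Nef and 100% = Hck alone without Nef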
TNF death inh: TNF-alpha cell death inhibition in Jurkat FADD-/- cells; Jurkat FADD-/- TNF necroptosis rescue, ATP luminescence, 24 h; 0 = TNF only, 100 = no-TNF cells; activation (protection from cell death), % at 10 µM; hit rate 0.068% among 220,000;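 active = activation, meaning protection from cell death, of at least 50% relative to plate controls; inactive = activation below 50%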;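 also: necroptosis triggered by 40 ng/mL TNF-alpha added together with compound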
RanGTP-Impb inh: inhibitors of RanGTP-importin-beta interaction, primary screen, biochemical, FRET, CFP-Ran, YFP-importin-beta, homogeneous | cell-free CFP-Ran/YFP-importin-beta FRET ratio | inhibition, % (no concentration beside the values) | hit rate 1.1% among 300,000 | AID 2216;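 active = more than half of the replicate wells show a fall in the fluorescence ratio signal beyond about 16%, limit read from the data, passing the limit was not always enough; inconclusive = exactly half of the replicate wells pass the set limit; inactive = fewer than half of replicates pass the limit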;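 also: 0% = DMSO wells and 100% = Ran loaded with GDP instead of GTP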
zVAD death conf: confirmed blocker of zVAD induced death in L929 cells. L929 zVAD-induced necroptosis rescue, ATP luminescence, 24 h. hit rate 16% among 760. shares compounds with zVAD death inh. activation (protection from necroptosis), % at 10 µM;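 active = mean protection from necroptosis of at least 50% over duplicate tests; inactive = mean protection below 50%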;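 also: 0% = cells with zVAD alone and 100% = vehicle cells without zVAD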
* marks the source's active call; other numbers are inactive results; ? = inconclusive; / = no result given. In the library only some 2.1% were active in any assay of this set; here they are far more common.

SMILES | zVAD death inh | Runt-SMMHC FRET | Runt-CBFb FRET | Hck-Nef inh | TNF death inh | RanGTP-Impb inh | zVAD death conf
Cn1c(N)c(C(=O)/C=C/c2ccccc2)c(=O)[nH]c1=O | 0 | 0 | 1 | 17 | -1 | 2 | /
O=C(CSc1ccc(F)cc1)NCC1(N2CCOCC2)CCCCC1 | / | / | / | / | / | 2 | /
O=[N+]([O-])c1cc(-c2nnc(Nc3ccccc3)c3ccccc23)ccc1N1CCOCC1 | 98* | 0 | 1 | 0 | 1 | 5 | 36
CCOC(=O)/C(C#N)=C1/C=CN(C)C(C)=N1 | 1 | -6 | -1 | 1 | 2 | 0 | /
CCNC(=O)NC(=O)C(C)OC(=O)c1ccc(-n2nc(SC)sc2=S)cc1 (stereo unspecified) | 82* | 1 | -1 | 0 | 3 | ? | 39
COc1ccc(N(CC(=O)N/N=C/c2ccccc2F)S(=O)(=O)c2ccccc2)cc1 | / | / | / | / | / | -5 | /
Cc1csc(NC(=O)C2COc3ccccc3O2)n1 (stereo unspecified) | 0 | 0 | 1 | -1 | 3 | 0 | /
O=C(Nc1ccc2c(c1)OCO2)c1noc2c1CCCCC2 | 80* | 1 | 3 | 0 | 2 | ? | 7
Cc1cnc(NC(=O)c2ccc(OCC3CCCO3)cc2)s1 (stereo unspecified) | 75* | 1 | 1 | 59* | 38 | 1 | 75*
CC(=O)Nc1nc(-c2ccc(Cl)cc2)nc(C)c1C(C)=O | 0 | -87 | -12 | 1 | -2 | -8 | /
COc1ccc(S(=O)(=O)N(NC2=NS(=O)(=O)c3ccccc32)C(=O)C(C)C)cc1 | 1 | 0 | -2 | 23 | 1 | -1 | /
O=C(CSc1nc2ccc(Cl)cc2[nH]1)N1CCN(C(=O)c2ccco2)CC1 | 85* | -2 | 6 | 2 | 2 | 1 | 49
Cc1ccc2nc(SCC(=O)NC3CCCCC3)nc(=O)n2c1 | / | / | / | / | / | -1 | /
Cn1c(=O)cc(SCC(=O)Nc2ccccn2)c2ccccc21 | 81* | -2 | 0 | 3 | 11 | 1 | 2
CCN(CC)C1CC(=O)N(c2cccc(Cl)c2)C1=O (stereo unspecified) | / | / | / | / | / | -3 | /
Cc1ccc(NC(=O)C(OC(=O)c2ccc(C=O)cc2)c2ccccc2)cc1Cl (stereo unspecified) | 83* | -1 | -2 | 4 | 3 | -6 | 19
O=c1[nH]c2ccccc2c2ccccc12 | 79* | 2 | 1 | 30 | -1 | -1 | 2
Cc1cc(/C=C2\NC(=S)NC2=O)c(C)n1-c1cccnc1 | 5 | -1 | 7 | 29 | -4 | 9 | /
CC(=O)Nc1cccc(-c2csc(Nc3ncccn3)n2)c1 | 80* | 0 | 5 | 19 | 6 | 0 | 5
O=C(NNC(=O)c1ccc(NC(=O)c2ccccc2)cc1)c1ccc(F)cc1 | / | / | / | / | / | 1 | /
Cn1c(-c2ccc3c(c2)OCO3)cc(=O)c2ccccc21 | 0 | -1 | 1 | 13 | -1 | 3 | /
COc1cccc(NC(=O)NC(C)C2CC3CCC2C3)c1 (stereo unspecified) | 75* | 2 | -1 | -10 | 1 | 1 | 30
Cn1cccc1/C=C1\CCc2ccccc2C1=O | 14 | -25 | -7 | 16 | -4 | ? | /
CC(=O)n1cc(Nc2ccccc2C(=O)O)c2ccccc21 | 0 | 4 | 2 | -1 | -3 | 3 | /
O=C(OCn1ncc(Cl)c(Cl)c1=O)c1ccc(F)cc1 | 78* | -8 | 0 | 1 | -25 | 0 | 53*
CC1CCN(CC(=O)c2cccs2)CC1 | 1 | -2 | -2 | 4 | 0 | -2 | /
COc1cc(/C=N/NC(=O)c2ccc3ccccc3c2)ccc1Oc1ccc([N+](=O)[O-])cn1 | 76* | 8 | -10 | 2 | 6 | -2 | 4
CC(C)Nc1nnc(SCC(=O)Nc2ccc3c(c2)C(=O)c2ccccc2C3=O)s1 | 81* | -7 | -3 | 16 | 2 | 5 | 45
COc1cc(NC(=S)Nc2ccccn2)c(OC)cc1Cl | 79* | 1 | 2 | -26 | 1 | 0 | 7

Compound activity from PubChem BioAssay.
